This note sets out measurements from ChEMBL document CHEMBL1811874, “The effect of sulfonate leaving groups on the hypoxia-selective toxicity of nitro analogs of the duocarmycins” (Bioorg Med Chem, 2011).

Values after ≈ are worked out from the molar mass of the structure shown.

Data set [1] is described as follows: Solubility in alphaMEM culture medium containing 5% FCS at 22 degC. In kind it is physicochemical. In outline: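 Solubility was measured in αMEM with 5% FCS, equilibrated with 5% CO₂/air, at 22 °C.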
Data set [2] has as its system HT-29. Put plainly: Cytotoxicity against human HT-29 cells assessed as reduction of cell density incubated for 4 hrs in oxic (aerobic) condition measured 5 days post dose by SRB assay. In kind it is functional, cell-based. The gist of the method: (§1)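 Log-phase monolayers given a 4 h drug exposure under aerobic (20% O₂) or anoxic (<20 ppm O₂) conditions. Cells were then stained with sulforhodamine B 5 days later. IC50 was interpolated as the concentration that cut cell density to 50% of same-plate controls. Values are means of two to seven experiments.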

The test system of data set [3] is SK-OV-3. Put plainly: Cytotoxicity against human SKOV3 cells assessed as reduction of cell density incubated for 4 hrs in oxic (aerobic) condition measured 5 days post dose by SRB assay. In kind it is functional, cell-based. In outline: as §1
Background: In SRB staining, fixed cells bind dye roughly in proportion to their protein.

Data set [4] has as its system HT-29. Put plainly: Cytotoxicity against human HT-29 cells assessed as reduction of cell density incubated for 4 hrs in hypoxic (anoxic) condition measured 5 days post dose by SRB assay. In kind it is functional, cell-based. In outline: as §1
For data set [5], the system named is SK-OV-3. Put plainly: Cytotoxicity against human SKOV3 cells assessed as reduction of cell density incubated for 4 hrs in hypoxic (anoxic) condition measured 5 days post dose by SRB assay. In kind it is functional, cell-based. The gist of the method: as §1
For data set [6], the system named is SK-OV-3. The data set can be described thus: Hypoxic cytotoxicity ratio, ratio of IC50 for human SKOV3 cells in oxic (aerobic) condition to IC50 for human SKOV3 cells in hypoxic (anoxic) conditions. In kind it is functional. In outline:
(§2)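 HCR was calculated as IC50(oxic)/IC50(hypoxic) after 4 h drug exposure at 20% O₂ or <20 ppm O₂, with SRB read-out 5 days later.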

For data set [7], the system named is HT-29. The data set can be described thus: Hypoxic cytotoxicity ratio, ratio of IC50 for human HT-29 cells in oxic (aerobic) condition to IC50 for human HT-29 cells in hypoxic (anoxic) conditions. In kind it is functional. In outline: as §2
In data set [8] the test system is A549. Put plainly: Cytotoxicity against human A549 cells after 24 hrs. In kind it is functional, cell-based. The note with it: A549, 24 h.
Data set [9] relates to SK-OV-3. Put plainly: Cytotoxicity against human SKOV3 cells. In kind it is functional, cell-based. The gist of the method:
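Log-phase SKOV3 ovarian carcinoma monolayers were exposed to drug for 4 h under aerobic (20% O₂) or anoxic (<20 ppm O₂) conditions, then stained with sulforhodamine B 5 days later. IC50 was interpolated as the concentration that cut cell density to 50% of same-plate controls, given as mean ± SEM of 2–7 experiments. HCR is IC50(oxic)/IC50(hypoxic), taken as means of intraexperiment ratios.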

In data set [10] the test system is CHO-AA8. The data set can be described thus: Cytotoxicity against chinese hamster ovary AA8 cells incubated for 4 hrs. In kind it is functional, cell-based. To be noted: Cricetulus griseus, CHO-AA8, 4 h.
For data set [11], the system named is EMT6. Put plainly: Cytotoxicity against mouse EMT6 cells. In kind it is functional, cell-based.

As for `COc1cc2cc(C(=O)N3CC(COS(=O)(=O)c4ccc(C)cc4)c4c3cc([N+](=O)[O-])c3ccccc43)[nH]c2c(OC)c1OC` (configuration not stated), the concentration in solution in [1] (solubility) came to 89 µM (≈ 56.2 µg/mL). Also, the IC50 (as a rule, the midpoint of a concentration-inhibition curve) in data set [2] is 12000 nM; in data set [3] it was 8800 nM; in data set [4], 470 nM; in data set [5], 220 nM. Also, the “Ratio IC50” value came to 72 in [6] and 28 in data set [7].
Consider `COc1cc2cc(C(=O)N3CC(COS(=O)(=O)C4CCCCC4)c4c3cc([N+](=O)[O-])c3ccccc43)[nH]c2c(OC)c1OC` (configuration not stated), for which the solubility (usually how much of the substance goes into solution per volume) in data set [1] was determined as 70 µM (≈ 43.7 µg/mL). Also, the IC50 was determined as 9900 nM in data set [2], 16000 nM in [3], 440 nM in data set [4] and 190 nM in [5]. Moreover, the “Ratio IC50” value in data set [6] is reported as 146; in [7] it was 26.
For `CN(C)CCOc1ccc2[nH]c(C(=O)N3CC(COS(=O)(=O)Cc4ccccc4)c4c3cc([N+](=O)[O-])c3ccccc43)cc2c1` (configuration not stated), the concentration in solution in data set [1] (solubility) came to 91 µM (≈ 57.2 µg/mL). In addition, the IC50 was 240 nM in data set [2], 270 nM in data set [3], 80 nM in data set [4] and 150 nM in data set [5]. Besides, the “Ratio IC50” value in data set [6] is on record as 1.8; in data set [7], 4.
`CN(C)CCOc1ccc2[nH]c(C(=O)N3CC(CCl)c4c3cc([N+](=O)[O-])c3ccccc43)cc2c1` (configuration not stated): the solubility in [1] amounted to 193 µM (≈ 95.1 µg/mL). The IC50 was determined as 470 nM in [2], 1400 nM in data set [3], 480 nM in data set [4] and 870 nM in data set [5].
Molecule `COc1ccc(/C=C/C(=O)N2CC(COS(=O)(=O)Cc3ccccc3)c3c2cc([N+](=O)[O-])c2ccccc32)cc1O` (configuration not stated) gave a solubility in data set [1] of 35 µM (≈ 20.1 µg/mL). Moreover, the half-maximal inhibitory concentration (IC50) in data set [2] came out at 1000 nM; in [3], 570 nM; in data set [4], 1000 nM; in [5], 160 nM. Moreover, the figures for the “Ratio IC50” value in data set [6] and in data set [7] were 3.9 and 1.1, respectively.
As for `COc1cc2cc(C(=O)N3CC(COS(C)(=O)=O)c4c3cc([N+](=O)[O-])c3ccccc43)[nH]c2c(OC)c1OC` (configuration not stated), the solubility in data set [1] turned out to be 69 µM (≈ 38.3 µg/mL). Also, the IC50 worked out at 1500 nM in data set [2], 2200 nM in data set [3], 310 nM in data set [4] and 140 nM in data set [5]. The “Ratio IC50” value came out at 39 in data set [6] and 4.6 in data set [7].
Regarding `CN(C)CCOc1ccc2[nH]c(C(=O)N3CC(COS(=O)(=O)C4CCCCC4)c4c3cc([N+](=O)[O-])c3ccccc43)cc2c1` (configuration not stated), the concentration in solution in [1] (solubility) was 22 µM (≈ 13.7 µg/mL). For the same molecule, the IC50 in data set [2] came to 410 nM; in data set [3] it was 470 nM; in [4], 200 nM; in [5], 300 nM. The “Ratio IC50” value in [6] was determined as 1.5; in [7], 2.3.
For the molecule `O=C(c1cc2cc(OCCO)ccc2[nH]1)N1CC(CCl)c2c1cc([N+](=O)[O-])c1ccccc21` (configuration not stated), the concentration in solution in data set [1] (solubility) came to 13 µM (≈ 6.06 µg/mL). The IC50 in data set [2] is 6600 nM; in data set [3], 9300 nM; in data set [4] it was 5700 nM; in data set [5] it was 3300 nM. The results for the “Ratio IC50” value in data set [6] and in [7] were 3.8 and 1.1, respectively.
On to `COc1cc2cc(C(=O)N3CC(COS(C)(=O)=O)c4c3cc(N)c3ccccc43)[nH]c2c(OC)c1OC` (configuration not stated), for which the solubility in data set [1] was 15 µM (≈ 7.88 µg/mL).
With `Cc1ccc(S(=O)(=O)OCC2CN(C(=O)c3cc4cc(OCCO)ccc4[nH]3)c3cc([N+](=O)[O-])c4ccccc4c32)cc1` (configuration not stated), the concentration in solution in data set [1] (solubility) was 29 µM (≈ 17.4 µg/mL). Besides, the IC50 in data set [2] was 3300 nM; in [3], 3000 nM; in [4], 2700 nM; in [5] it was 770 nM. In addition, the “Ratio IC50” value in data set [6] is 2.8; in [7], 0.81.
Molecule `COc1cc2cc(C(=O)N3CC(CCl)c4c3cc([N+](=O)[O-])c3ccccc43)[nH]c2c(OC)c1OC` (configuration not stated) showed a solubility in data set [1] of 5 µM (≈ 2.48 µg/mL). The IC50 in [2] turned out to be 3400 nM; in [3] it was 4200 nM; in [4] it was 1600 nM; in data set [5], 1700 nM.
The molecule `O=C(c1cc2cc(OCCO)ccc2[nH]1)N1CC(COS(=O)(=O)Cc2ccccc2)c2c1cc([N+](=O)[O-])c1ccccc21` (configuration not stated) returned a solubility in [1] of 46 µM (≈ 27.7 µg/mL). Also, the IC50 was 1800 nM in [2], 1200 nM in data set [3], 660 nM in data set [4] and 210 nM in data set [5]. The figures for the “Ratio IC50” value in [6] and in [7] were 7.1 and 2.4, respectively.
For `COc1ccc2[nH]c(C(=O)N3CC(CCl)c4c3cc([N+](=O)[O-])c3ccccc43)cc2c1` (configuration not stated), the concentration in solution in data set [1] (solubility) came to 38 µM (≈ 16.6 µg/mL). Moreover, the IC50 in [2] stood at 9700 nM; in data set [3], 4800 nM; in data set [4], 1300 nM; in data set [5], 1540 nM. The “Ratio IC50” value in [6] is 3.1; in data set [7], 7.4.
Take `Nc1cc2c(c3ccccc13)C(CCl)CN2C(=O)c1cc2cc(OCCO)ccc2[nH]1` (configuration not stated): the solubility in data set [1] came to 22 µM (≈ 9.59 µg/mL). Also, the IC50 is 3.3 nM in data set [3] and 4.2 nM in [5]. Besides, in data set [6], the “Ratio IC50” value worked out at 0.8.
`COc1ccc(/C=C/C(=O)N2CC(CCl)c3c2cc([N+](=O)[O-])c2ccccc32)cc1O` (configuration not stated) showed a solubility in data set [1] of 9 µM (≈ 3.95 µg/mL). The IC50 was 1700 nM in data set [2], 890 nM in data set [3], 590 nM in [4] and 400 nM in data set [5]. In addition, the “Ratio IC50” value in [6] is on record as 3.3; in data set [7], 4.5.
The molecule `CN(C)CCOc1ccc2[nH]c(C(=O)N3C[C@@H](CCl)c4c3cc(O)c3ccccc43)cc2c1` had an IC50 in data set [8] of 0.026 nM.
`COc1ccc2[nH]c(C(=O)N3CC(COS(=O)(=O)c4ccc(C)cc4)c4c3cc([N+](=O)[O-])c3ccccc43)cc2c1` (configuration not stated) showed a solubility in data set [1] of 12 µM (≈ 6.86 µg/mL). The IC50 in data set [2] is 6500 nM; in [3], 11000 nM; in data set [4], 700 nM; in data set [5], 380 nM. Further, the entries for the “Ratio IC50” value in data set [6] and in data set [7] were 34 and 7.9, respectively.
Take `COc1cc2cc(C(=O)N3CC(CCl)c4c3cc(N)c3ccccc43)[nH]c2c(OC)c1OC` (configuration not stated): the figures for the IC50 in data set [9], in [10] and in [11] were 1.2 nM, under 1 nM and 0.4 nM, respectively.
In the case of `COc1cc2cc(C(=O)N3CC(COS(=O)(=O)C4CCCCC4)c4c3cc(N)c3ccccc43)[nH]c2c(OC)c1OC` (configuration not stated), in data set [1], the concentration in solution (solubility) came to 37 µM (≈ 22 µg/mL). The IC50 in [3] worked out at 4.9 nM; in [5] it was 6.5 nM. In addition, in data set [6], the “Ratio IC50” value was found to be 1.
